Key:
FM3A [1] = experiment: Mammalian cell cytotoxicity assessed against mouse mammary tumor FM3A cells; assay type: functional, cell-based
Procedure, shortened: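 Mouse mammary tumor FM3A cells in culture used as a mammalian cytotoxicity control; EC50 determined by a previously reported protocol. Selectivity is the mean EC50 for FM3A cells divided by the mean EC50 for P. falciparum.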

Plasmodium falciparum = experiment: (§1) In vitro antimalarial activity against Plasmodium falciparum; assay type: functional, organism-based
FM3A [2] = experiment: as §1; assay type: functional
Mus musculus [3] = experiment: In vivo 90% effective dose tested against Plasmodium berghei NK65 infected mice (Mus musculus), after oral administration.; assay type: functional
Procedure, shortened: (§2)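 Mice infected with P. berghei, in groups of five, were given the compounds orally in olive oil at various concentrations. Dosing was once daily on days 0–3. Parasitemia was determined on day 4, and ED values were derived by a previously reported protocol.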

Mus musculus [4] = experiment: In vivo 90% effective dose tested against Plasmodium berghei NK65 infected mice (Mus musculus), after intraperitoneal administration; assay type: functional; details: ip
Procedure, shortened: (§3)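 Mice infected with P. berghei, in groups of five, were given the compounds intraperitoneally in olive oil at various concentrations. Dosing was once daily on days 0–3. Parasitemia was determined on day 4, and ED values were derived by a previously reported protocol.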

Mus musculus [5] = experiment: In vivo 50% effective dose tested against Plasmodium berghei NK65 infected mice (Mus musculus), after intraperitoneal administration; assay type: functional; details: ip; procedure, shortened: as §3
Mus musculus [6] = experiment: In vivo 50% effective dose tested against Plasmodium berghei NK65 infected mice (Mus musculus), after oral administration.; assay type: functional; procedure, shortened: as §2
Mus musculus [7] = experiment: In vivo […] effective dose tested against Plasmodium berghei NK 65 infected mice (Mus musculus), after intraperitoneal administration; assay type: functional; details: ip; procedure, shortened: as §3

`CCOC(C)OOC1(OOC)CCCCCCCCCCC1` (stereo unspecified) showed an EC50 (FM3A [1]) of 12000 nM, an EC50 (Plasmodium falciparum) of 290 nM and a Selectivity ratio (FM3A [2]) of 41.
Work on `COOC1(OOC(C)(C)OC)CCCCCCCCCCC1` yielded an EC50 (FM3A [1]) of 7300 nM, an EC50 (Plasmodium falciparum) of 240 nM and a Selectivity ratio (FM3A [2]) of 30.
`C=C(C)COOC1(OOC)CCCCCCCCCCC1` was tested, and the EC50 (FM3A [1]) was 17000 nM, the EC50 (Plasmodium falciparum) was 1300 nM and the Selectivity ratio (FM3A [2]) was 13.
With `COOC1(OOCCCCCCI)CCCCCCCCCCC1` the EC50 (FM3A [1]) was 86000 nM, the EC50 (Plasmodium falciparum) was 740 nM and the Selectivity ratio (FM3A [2]) was 116.
`C=C(C)COOC1(OOCC(=C)C)CCCCCCCCCCC1` gave an EC50 (FM3A [1]) of 38000 nM, an EC50 (Plasmodium falciparum) of 1500 nM and a Selectivity ratio (FM3A [2]) of 25.
For `COOC1(OOC)CCCCCCCCCCC1`, the EC50 (FM3A [1]) was 1500 nM, the ED90 (Mus musculus [3]) was 60 mg/kg and the EC50 (Plasmodium falciparum) was 86 nM. It also gave an ED90 (Mus musculus [4]) of 20 mg/kg, an ED50 (Mus musculus [5]) of 13 mg/kg and a Selectivity ratio (FM3A [2]) of 17. It also gave an ED50 (Mus musculus [6]) of 30 mg/kg.
Work on `CCCOOC1(OOCCC)CCCCCCCCCCC1` yielded an EC50 (FM3A [1]) of 12000 nM, an EC50 (Plasmodium falciparum) of 1800 nM and a Selectivity ratio (FM3A [2]) of 7.
Work on `CCCCC(CCCC)(OC)OOCC` yielded an EC50 (FM3A [1]) of over 48000 nM, an EC50 (Plasmodium falciparum) of 8600 nM and a Selectivity ratio (FM3A [2]) of over 6.
Compound `CCCCOOC1(OOCCCC)CCCCCCCCCCC1` has an EC50 (FM3A [1]) of 8500 nM, an EC50 (Plasmodium falciparum) of 2100 nM and a Selectivity ratio (FM3A [2]) of 4.
`COOC1(OOCCCCCCO)CCCCCCCCCCC1` showed an EC50 (FM3A [1]) of 1600 nM, an EC50 (Plasmodium falciparum) of 72 nM and an ED90 (Mus musculus [4]) of 60 mg/kg. The ED50 (Mus musculus [5]) was 30 mg/kg and the Selectivity ratio (FM3A [2]) was 22.
`COOC1(OOCCCCCCOC2CCOCC2)CCCCCCCCCCC1` showed an EC50 (FM3A [1]) of 7600 nM, an EC50 (Plasmodium falciparum) of 900 nM and a Selectivity ratio (FM3A [2]) of 8.
With `C=CCOOC1(OOCC=C)CCCCCCCCCCC1` the EC50 (FM3A [1]) was 14000 nM, the EC50 (Plasmodium falciparum) was 1600 nM and the Selectivity ratio (FM3A [2]) was 9.
`CCCOOC1(OC)CCCCCCCCCCC1` gave an EC50 (FM3A [1]) of over 37000 nM, an EC50 (Plasmodium falciparum) of 620 nM and a Selectivity ratio (FM3A [2]) of over 60.
With `COOC1(OOCCC(=O)O)CCCCCCCCCCC1` the EC50 (FM3A [1]) was 450 nM and the EC50 (Plasmodium falciparum) was 5000 nM.
`COOC1(OOCCC(=O)OC)CCCCCCCCCCC1` gave an EC50 (FM3A [1]) of 1400 nM, an EC50 (Plasmodium falciparum) of 230 nM and a Selectivity ratio (FM3A [2]) of 6.
`C=C(C)COOC(CCCC)(CCCC)OOC` gave an EC50 (FM3A [1]) of 15000 nM, an EC50 (Plasmodium falciparum) of 1600 nM and a Selectivity ratio (FM3A [2]) of 9.
`COOC1(OOCCCc2ccccc2)CCCCCCCCCCC1` was tested, and the EC50 (FM3A [1]) was 34000 nM, the EC50 (Plasmodium falciparum) was 1000 nM and the Selectivity ratio (FM3A [2]) was 34.
With `C=CCCOOC1(OOC)CCCCCCCCCCC1` the EC50 (FM3A [1]) was 6000 nM, the EC50 (Plasmodium falciparum) was 380 nM and the Selectivity ratio (FM3A [2]) was 16.
`COOC1(OOCCCCCC(=O)O)CCCCCCCCCCC1` gave an EC50 (FM3A [1]) of 14000 nM, an EC50 (Plasmodium falciparum) of 270 nM and a Selectivity ratio (FM3A [2]) of 52.
`CCCCOOC1(OOC)CCCCCCCCCCC1` showed an EC50 (FM3A [1]) of 20000 nM, an EC50 (Plasmodium falciparum) of 220 nM and an ED90 (Mus musculus [4]) of 80 mg/kg. It also gave an ED50 (Mus musculus [5]) of 35 mg/kg and a Selectivity ratio (FM3A [2]) of 91.
For `CCOOC1(OOCC)CCCCCCCCCCC1`, the EC50 (FM3A [1]) was 10000 nM, the ED50 (Mus musculus [7]) was 64 mg/kg and the EC50 (Plasmodium falciparum) was 200 nM. The ED50 (Mus musculus [5]) was 41 mg/kg and the Selectivity ratio (FM3A [2]) was 50.
In the case of `CCOOC1(OC)CCCCCCCCCCC1`, the EC50 (FM3A [1]) is reported as 26000 nM, the EC50 (Plasmodium falciparum) is reported as 230 nM and the ED50 (Mus musculus [5]) is reported as over 100 mg/kg. The Selectivity ratio (FM3A [2]) was 113.
In the case of `COOC1(OC)CCCCCCCCCCC1`, the EC50 (FM3A [1]) is reported as 19000 nM, the EC50 (Plasmodium falciparum) is reported as 80 nM and the ED90 (Mus musculus [4]) is reported as 68 mg/kg. It also gave an ED50 (Mus musculus [5]) of 30 mg/kg and a Selectivity ratio (FM3A [2]) of 238.
In the case of `C[C@@H]1CC[C@H]2[C@@H](C)C(=O)O[C@@H]3O[C@@]4(C)CC[C@@H]1[C@]32OO4` [ARTEMISININ], the ED90 (Mus musculus [3]) is reported as 89 mg/kg, the ED90 (Mus musculus [4]) is reported as 32 mg/kg and the ED50 (Mus musculus [5]) is reported as 5.4 mg/kg. The Selectivity ratio (FM3A [2]) was 1000 and the ED50 (Mus musculus [6]) was 13 mg/kg.

Reference: ChEMBL document CHEMBL1135896, “Synthesis and notable antimalarial activity of acyclic peroxides, L-(alkyldioxy)-L-(methyldioxy)cyclododecanes” (J Med Chem, 2002)
